Reference: ChEMBL document CHEMBL4699411, “A3- and A2B-nitrocorroles: synthesis and antiviral activity evaluation against human cytomegalovirus infection” (RSC Med Chem, 2020)
Calls of active or inactive are those of the source. No cut-off for these calls is given here.

Experiments:
Human betaherpesvirus 5 [1] = experiment: Antiviral activity against Human cytomegalovirus harboring ANCHOR infected in MRC5 cells assessed as reduction in viral infection at measured after 6 days by microscopic analysis relative to control; type: functional, cell-based; details: time 6.0 day
How it was run: (§1)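 MRC-5 primary fibroblasts in phenol red-free DMEM with 10% FBS were seeded 8k/well. At 24 h they were treated with compound, infected with hCMV ANCHOR at MOI 1, and fixed 6 days post infection. High-content imaging gave infection rate (fluorescent/total cells) and replication (integrated ANCHOR spot intensity) over ≥1000 cells/well, normalized to DMSO; mean of three wells ± SD.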

[2] = Cytotoxicity against human ARPE-19 cells assessed as reduction in nuclei count measured after 10 days for Hoechst 33342 staining based microscopic analysis; type: cell-based; details: time 10 day
How it was run: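 ARPE-19 epithelial cells seeded at 8k/well in complete DMEM with 10% FBS and treated with increasing compound concentrations 24 h later. Incubated 10 days at 37 °C. Formalin-fixed, stained with Hoechst 33342 (1 μg mL–1), and nuclei counted by high-content imaging. Counts normalized to DMSO wells. CC50 is the concentration reducing nuclei count by 50%. Mean of two wells ± SD.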

[3] = Selectivity index, ratio of CC50 for human ARPE-19 cells assessed as reduction in nuclei count measured after […] 33342 staining based microscopic analysis to EC50 Human cytomegalovirus infected in ARPE-19 cells measured after 10 days by microscopic analysis; type: toxicity, cell-based; details: read-out: Ratio CC50/EC50
How it was run: (§2)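 CC50 comes from Hoechst nuclei counts after compound treatment, normalized to DMSO. IC50 comes from hCMV ANCHOR infection at MOI 1 in MRC-5 (read 6 dpi) or MOI 10 in ARPE-19 (read 10 dpi). Infection rate is fluorescent cells over total cells, from at least 1000 cells per well, in triplicate wells. SI is CC50 divided by IC50.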

Human betaherpesvirus 5 [4] = experiment: Antiviral activity against Human cytomegalovirus harboring ANCHOR infected in ARPE-19 cells assessed as reduction in viral infection measured after 10 days by microscopic analysis relative to control; details: time 10.0 day
Human betaherpesvirus 5 [5] = experiment: Antiviral activity against Human cytomegalovirus infected in MRC5 cells assessed as reduction in viral plaque at 0.3 uM measured after 6 days by microscopic analysis; type: functional, cell-based; details: time 6.0 day
How it was run: (§3)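 MRC-5 fibroblasts seeded at 8k cells/well and infected 24 h later with fluorescent hCMV ANCHOR strain at MOI 1, with compound added at increasing concentrations. Cultured 6 days, fixed with formalin, nuclei stained with Hoechst, and imaged by high-content microscopy. Fluorescent plaques and replication centres were scored against DMSO-treated cells.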

Human betaherpesvirus 5 [6] = experiment: Antiviral activity against Human cytomegalovirus infected in ARPE-19 cells measured after 10 days by fluorescence based microscopic analysis; type: functional, cell-based
How it was run: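 Cells were ARPE-19 in phenol red-free DMEM with 10% FBS, seeded 8k/well. At 24 h they received a range of compound concentrations and hCMV ANCHOR at MOI 10, then were fixed 10 days post infection. Imaging scored infection rate (fluorescent/total cells) and ANCHOR spot intensity over ≥1000 cells/well, normalized to DMSO and used to derive IC50; mean of three wells ± SD.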

[7] = Cytotoxicity against human MRC5 cells assessed as reduction in nuclei count measured after 6 days for Hoechst 33342 staining based microscopic analysis; type: cell-based; details: time 6 day
How it was run: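 MRC-5 fibroblasts seeded at 8k/well in complete DMEM with 10% FBS and treated 24 h later with increasing compound concentrations. Incubated 6 days at 37 °C, 5% CO2. Formalin-fixed, Hoechst 33342 (1 μg mL–1) stained, and nuclei counted by high-content imaging. Counts normalized to DMSO wells. CC50 is the concentration halving the nuclei count. Mean of two wells ± SD.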

Human betaherpesvirus 5 [8] = experiment: Antiviral activity against Human cytomegalovirus infected in MRC5 cells measured after 6 days by fluorescence based microscopic analysis; type: functional, cell-based; how it was run: as §1
Human betaherpesvirus 5 [9] = experiment: Antiviral activity against Human cytomegalovirus infected in MRC5 cells assessed as reduction in viral plaque at 1.25 uM measured after 6 days by microscopic analysis; type: functional, cell-based; details: time 6.0 day; how it was run: as §3
[10] = Selectivity index, ratio of CC50 for human MRC5 cells assessed as reduction in nuclei count measured after 6 days for Hoechst 33342 staining based microscopic analysis to EC50 Human cytomegalovirus infected in MRC5 cells measured after 6 days by microscopic analysis; type: toxicity, cell-based; details: time 6 day, read-out: Ratio CC50/EC50; how it was run: as §2
Human betaherpesvirus 5 [11] = experiment: Antiviral activity against Human cytomegalovirus infected in MRC5 cells assessed as reduction in viral plaque at 2.5 uM measured after 6 days by microscopic analysis relative to control; type: functional; parameters: scale not given: the % may be the effect or the level left; details: time 6 day
How it was run: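 Compound-treated MRC-5 fibroblasts were infected with hCMV ANCHOR at MOI 1, fixed 6 days post infection and imaged by fluorescence microscopy. Fluorescent viral plaques and replication centres were compared against vehicle (DMSO)-treated wells.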

Human betaherpesvirus 5 [12] = experiment: Antiviral activity against Human cytomegalovirus harboring ANCHOR infected in MRC5 cells assessed as reduction in virus-induced cytopathic effect; type: functional, cell-based
Human betaherpesvirus 5 [13] = experiment: Antiviral activity against Human cytomegalovirus harboring ANCHOR infected in ARPE-19 cells assessed as reduction in viral infection at 0.75 uM measured after 6 days by microscopic analysis relative to control; type: functional; details: time 6 day
How it was run: (§4)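 ARPE-19 epithelial cells grown in phenol red-free DMEM with 10% FBS, seeded 8k/well. After 24 h they were treated with compound and infected with hCMV ANCHOR (fluorescently labelled viral DNA) at MOI 10, then fixed 6 days post infection. High-content imaging scored infection rate (fluorescent/total cells) and replication (integrated ANCHOR spot intensity) over ≥1000 cells/well, normalized to DMSO; mean of three wells ± SD.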

Human betaherpesvirus 5 [14] = experiment: Antiviral activity against Human cytomegalovirus harboring ANCHOR infected in MRC5 cells assessed as reduction in viral infection at 0.75 uM measured after 6 days by microscopic analysis relative to control; type: functional; parameters: scale not given: the % may be the effect or the level left; details: time 6 day; how it was run: as §1
Human betaherpesvirus 5 [15] = experiment: Antiviral activity against Human cytomegalovirus harboring ANCHOR infected in MRC5 cells assessed as reduction in viral replication at 0.75 uM measured after 6 days by microscopic analysis relative to control; type: functional; parameters: scale not given: the % may be the effect or the level left; details: time 6 day; how it was run: as §1
Human betaherpesvirus 5 [16] = experiment: Antiviral activity against Human cytomegalovirus harboring ANCHOR infected in ARPE-19 cells assessed as reduction in viral replication at 0.75 uM measured after 6 days by microscopic analysis relative to control; type: functional; details: time 6 day; how it was run: as §4
[17] = Human betaherpesvirus 5, ARPE-19, 240 h, read-out: IC50
[18] = Human betaherpesvirus 5, MRC5, 144 h, read-out: IC50

Row | SMILES | CC50 at 240 h [2] [µM] | selectivity ratio [3] | IC50 (Human betaherpesvirus 5 [6]; [17]) [µM] | CC50 at 144 h [7] [µM] | IC50 (Human betaherpesvirus 5 [8]; [18]) [µM] | selectivity ratio at 144 h [10] | IC50 (Human betaherpesvirus 5 [8]; mrc5) | IC50 (Human betaherpesvirus 5 [6]; arpe-19) | other results
1 | O=[N+]([O-])c1cc(F)cc(-c2c3ccc([nH]3)c(-c3cc(F)ccc3[N+](=O)[O-])c3nc(c4ccc([nH]4)c(-c4cc(F)ccc4[N+](=O)[O-])c4ccc2[nH]4)C=C3)c1 | > 50 | > 227 | 0.22 | > 50 | 2 | > 25 |  |  | Activity (Human betaherpesvirus 5 [1]): Dose-dependent effect; Activity (Human betaherpesvirus 5 [4]): Dose-dependent effect; Activity (Human betaherpesvirus 5 [5]): Active; Activity (Human betaherpesvirus 5 [9]): Active
2 | O=[N+]([O-])c1cccc(-c2c3nc(c4ccc([nH]4)c(-c4cccc([N+](=O)[O-])c4F)c4ccc([nH]4)c(-c4cccc([N+](=O)[O-])c4F)c4ccc2[nH]4)C=C3)c1F | > 50 | > 82 | 0.6 | > 50 | 1.8 | > 27 |  |  | Activity (Human betaherpesvirus 5 [1]): Dose-dependent effect; Activity (Human betaherpesvirus 5 [11]): 100%; Activity (Human betaherpesvirus 5 [4]): Dose-dependent effect; Activity (Human betaherpesvirus 5 [9]): Active
3 | O=[N+]([O-])c1cc(F)cc(-c2c3nc(c4ccc([nH]4)c(-c4cc(F)cc([N+](=O)[O-])c4)c4ccc([nH]4)c(-c4cc(F)cc([N+](=O)[O-])c4)c4ccc2[nH]4)C=C3)c1 | > 50 | > 26 | 1.9 | > 50 |  |  | Not Active |  | 
4 | O=[N+]([O-])c1cccc(-c2c3nc(c4ccc([nH]4)c(-c4cccc([N+](=O)[O-])c4)c4ccc([nH]4)c(-c4ccccc4)c4ccc2[nH]4)C=C3)c1 | > 50 |  |  | > 50 |  |  | Not Active | Not Active | 
5 | O=[N+]([O-])c1ccc(F)c(-c2c3nc(c4ccc([nH]4)c(-c4c(F)ccc([N+](=O)[O-])c4F)c4ccc([nH]4)c(-c4c(F)ccc([N+](=O)[O-])c4F)c4ccc2[nH]4)C=C3)c1F | 9.8 | 31.6 | 0.31 | 8.77 | 0.86 | 10.2 |  |  | 
6 | O=[N+]([O-])c1ccc(F)cc1-c1c2nc(c3ccc([nH]3)c(-c3cc(F)ccc3[N+](=O)[O-])c3ccc([nH]3)c(-c3cc(F)ccc3[N+](=O)[O-])c3ccc1[nH]3)C=C2 | > 50 | > 10 | 5.2 | > 50 | 7.1 | > 7 |  |  | 
7 | O=[N+]([O-])c1cc(-c2c3nc(c4ccc([nH]4)c(-c4cc([N+](=O)[O-])c(Br)cc4F)c4ccc([nH]4)c(-c4cc([N+](=O)[O-])c(Br)cc4F)c4ccc2[nH]4)C=C3)c(F)cc1Br | > 50 |  |  | > 50 |  |  | Not Active | Not Active | 
8 | O=[N+]([O-])c1ccc(-c2c3nc(c4ccc([nH]4)c(-c4ccc([N+](=O)[O-])cc4F)c4ccc([nH]4)c(-c4ccc([N+](=O)[O-])cc4F)c4ccc2[nH]4)C=C3)c(F)c1 | 5.3 | 21.2 | 0.25 | 3.4 | 0.7 | 4.5 |  |  | 
9 | O=[N+]([O-])c1cc(C(F)(F)F)ccc1-c1c2nc(c3ccc([nH]3)c(-c3ccc(C(F)(F)F)cc3[N+](=O)[O-])c3ccc([nH]3)c(-c3ccc(C(F)(F)F)cc3[N+](=O)[O-])c3ccc1[nH]3)C=C2 | > 50 | > 10 | 5 | > 50 | 2.8 | > 17 |  |  | 
10 | O=[N+]([O-])c1cc(-c2c3nc(c4ccc([nH]4)c(-c4ccc(F)c([N+](=O)[O-])c4)c4ccc([nH]4)c(-c4ccc(F)c([N+](=O)[O-])c4)c4ccc2[nH]4)C=C3)ccc1F | > 50 |  |  | > 50 |  |  | Not Active | Not Active | 
11 | CN(C)c1ccc(-c2c3nc(c4ccc([nH]4)c(-c4ccc(N(C)C)cc4[N+](=O)[O-])c4ccc([nH]4)c(-c4ccc(N(C)C)cc4[N+](=O)[O-])c4ccc2[nH]4)C=C3)c([N+](=O)[O-])c1 | > 50 |  |  | > 50 |  |  | Not Active | Not Active | 
12 | O=[N+]([O-])c1ccc(F)c(-c2c3nc(c4ccc([nH]4)c(-c4cc([N+](=O)[O-])ccc4F)c4ccc([nH]4)c(-c4cc([N+](=O)[O-])ccc4F)c4ccc2[nH]4)C=C3)c1 | 50 | 39 | 1.3 | 3.7 | 1.5 | 2.4 |  |  | Activity (Human betaherpesvirus 5 [12]): Active; fold change (FC) (Human betaherpesvirus 5 [13]): 10; Activity (Human betaherpesvirus 5 [14]): 60%; Activity (Human betaherpesvirus 5 [15]): 80%; fold change (FC) (Human betaherpesvirus 5 [16]): 5
13 | O=[N+]([O-])c1ccc(-c2c3nc(c4ccc([nH]4)c(-c4ccc([N+](=O)[O-])c(F)c4)c4ccc([nH]4)c(-c4ccc([N+](=O)[O-])c(F)c4)c4ccc2[nH]4)C=C3)cc1F | > 50 |  |  | > 50 |  |  | Not Active | Not Active | 
14 | O=[N+]([O-])c1cccc(-c2c3nc(c4ccc([nH]4)c(-c4cccc([N+](=O)[O-])c4)c4ccc([nH]4)c(-c4ccc(F)c([N+](=O)[O-])c4)c4ccc2[nH]4)C=C3)c1 | > 50 | > 10 | 5 | > 50 |  |  | Not Active |  | 
15 | O=[N+]([O-])c1cc(F)cc(-c2c3nc(c4ccc([nH]4)c(-c4cc(F)cc([N+](=O)[O-])c4)c4ccc([nH]4)c(-c4cc(F)ccc4[N+](=O)[O-])c4ccc2[nH]4)C=C3)c1 | 16.5 | 51 | 0.32 | 18 |  |  | Not Active |  | 
16 | O=[N+]([O-])c1ccc(Cl)cc1-c1c2nc(c3ccc([nH]3)c(-c3cc(Cl)ccc3[N+](=O)[O-])c3ccc([nH]3)c(-c3cc(Cl)ccc3[N+](=O)[O-])c3ccc1[nH]3)C=C2 | > 50 |  |  | > 50 |  |  | Not Active | Not Active | 
17 | O=[N+]([O-])c1cc(F)ccc1-c1c2nc(c3ccc([nH]3)c(-c3ccc(F)cc3[N+](=O)[O-])c3ccc([nH]3)c(-c3ccc(F)cc3[N+](=O)[O-])c3ccc1[nH]3)C=C2 | > 50 | > 11 | 4.3 | > 50 | 3 | > 16 |  |  | Activity (Human betaherpesvirus 5 [1]): Dose-dependent effect; Activity (Human betaherpesvirus 5 [4]): Dose-dependent effect
